Assay [1] has as its system Nucleic Acid.
Assay [2] relates to Aspergillus fumigatus. As to the kind of experiment: Antimicrobial activity against Aspergillus fumigatus (MIC). The assay is classed as functional.
For assay [3], the system named is Nucleic Acid. The source holds these as a separate data set.
The test system of assay [4] is Aspergillus fumigatus. Description: In vitro minimum fungicidal concentration required to inhibit Aspergillus fumigatus(MFC). The assay is classed as functional. The procedure, abridged:
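Mould MFC: 100 µL aliquots from macrodilution tubes (RPMI 1640/MOPS pH 7.0, 0.5 × 10³ to 2.5 × 10³ CFU/mL conidial inoculum, 30 °C, 48-72 h, drug 100 to 0.09 µg/mL) showing complete growth inhibition plated on Sabouraud agar; MFC taken as lowest drug concentration giving three or fewer colonies.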

The test system of assay [5] is Candida albicans. As to the kind of experiment: In vitro minimum inhibitory concentration against Candida albicans. The assay is classed as functional.
For assay [6], the system named is Mycobacterium tuberculosis. Description: In vitro minimum inhibitory concentration required to inhibit Mycobacterium tuberculosis. The assay is classed as functional. The procedure, abridged:
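M. tuberculosis H37Rv grown in BACTEC 12B medium; fluorometric broth microdilution (Microplate Alamar Blue Assay). […] MIC = lowest concentration reducing relative fluorescence units by ≥90% relative to control culture. Testing done by TAACF.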

Assay [7] concerns Candida albicans. As to the kind of experiment: In vitro minimum fungicidal concentration against Candida albicans. The assay is classed as functional. The procedure, abridged: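 Yeast MFC: after broth macrodilution (RPMI 1640/MOPS pH 7.0, 0.5 × 10³ to 2.5 × 10³ CFU/mL, 35 °C, 48 h or 72 h for C. neoformans, drug 100 to 0.09 µg/mL), 100 µL from tubes with complete inhibition plated on Sabouraud agar; lowest concentration yielding three or fewer colonies recorded.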

For assay [8], the system named is Nucleic Acid. As to the kind of experiment: DNA binding affinity to poly dA.dT. The assay is classed as nucleic-acid assay.
Assay [9] relates to Aspergillus fumigatus. As to the kind of experiment: In vitro antimicrobial activity against Aspergillus fumigatus (MIC). It is filed as functional.

Among the data in ChEMBL document CHEMBL1134485, “Diguanidino and "reversed" diamidino 2,5-diarylfurans as antimicrobial agents” (2001) are ΔTm, MIC and MFC values, retold here.

Converted amounts (≈) assume the structure as drawn.

Regarding `CC(=N)Nc1ccc(-c2ccc(-c3ccc(NC(C)=N)cc3)o2)cc1`, the figures for the ΔTm in the assay with Nucleic Acid [1] and in the assay on Nucleic Acid [3] were 6 and 15.9, respectively. For the same molecule, the MIC – broadly, the lowest concentration that inhibits growth of the organism – with Aspergillus fumigatus [2] was 100 µg/mL (≈ 301 µM); against Candida albicans [5], more than 100 µg/mL. Further, the MFC – broadly, the lowest tested concentration that kills the fungus rather than only halting it – against Aspergillus fumigatus [4] is more than 100 µg/mL.
Turning to `Cl.Cl.N=C(N)Nc1ccc(-c2ccc(-c3ccc(NC(=N)N)cc3Cl)o2)c(Cl)c1`, the MIC in assay [6] worked out at 4 µg/mL; with Aspergillus fumigatus [2], 100 µg/mL; in the assay with Candida albicans [5], 10 µg/mL. The ΔTm is 4.7 in the assay with Nucleic Acid [1] and 26.1 in the assay with Nucleic Acid [3]. The MFC against Candida albicans [7] and against Aspergillus fumigatus [4] was 100 µg/mL each time.
On to `N=C(Nc1ccc(-c2ccc(-c3ccc(NC(=N)c4ccccn4)cc3Cl)o2)c(Cl)c1)c1ccccn1`, for which the MIC is 8 µg/mL (≈ 15.2 µM) in assay [6], more than 100 µg/mL with Aspergillus fumigatus [2] and 100 µg/mL (≈ 190 µM) against Candida albicans [5]. Besides, the ΔTm in the assay on Nucleic Acid [1] was 0; in the assay with Nucleic Acid [3], 5.2. The MFC in the assay with Candida albicans [7] was more than 100 µg/mL.
With `Cc1cc(NC(=N)N)cc(C)c1-c1ccc(-c2c(C)cc(NC(=N)N)cc2C)o1`, the ΔTm came out at 1.4 in the assay on Nucleic Acid [1] and 2.7 in the assay on Nucleic Acid [3].
The molecule `OC(Cn1cncn1)(Cn1cncn1)c1ccc(F)cc1F` [FLUCONAZOLE] displayed an MFC in the assay on Candida albicans [7] of 25 µg/mL (≈ 81.6 µM). In addition, the MIC against Candida albicans [5] worked out at 6.25 µg/mL (≈ 20.4 µM).
With `N=C(Nc1ccc(-c2ccc(-c3ccc(NC(=N)c4ccccn4)cc3)o2)cc1)c1ccccn1`, the MIC in [6] is 1.56 µg/mL (≈ 3.4 µM). Further, the ΔTm in the assay on Nucleic Acid [1] was 7.5; with Nucleic Acid [3] it was 19.6.
`Cc1cc(NC(=N)N)ccc1-c1ccc(-c2ccc(NC(=N)N)cc2C)o1.Cl.Cl`: the MIC in assay [6] was not above 1 µg/mL; in the assay on Aspergillus fumigatus [2], 33.4 µg/mL; in the assay with Candida albicans [5], 1.04 µg/mL. The figures for the ΔTm with Nucleic Acid [1] and in the assay on Nucleic Acid [3] were 6.9 and 17.8, respectively. In addition, the MFC against Candida albicans [7] was found to be 2.08 µg/mL; in the assay with Aspergillus fumigatus [4], 33.4 µg/mL.
As to `Cc1cc(NC(=N)c2ccccn2)ccc1-c1ccc(-c2ccc(NC(=N)c3ccccn3)cc2C)o1`, the MIC is not above 1 µg/mL in assay [6], 10 µg/mL (≈ 20.6 µM) against Aspergillus fumigatus [2] and 10 µg/mL (≈ 20.6 µM) in the assay on Candida albicans [5]. Moreover, the ΔTm was determined as 8.9 with Nucleic Acid [1] and 22.6 in the assay with Nucleic Acid [3]. Also, the MFC is 10 µg/mL (≈ 20.6 µM) in the assay on Candida albicans [7] and 100 µg/mL (≈ 206 µM) against Aspergillus fumigatus [4].
On to `Cc1cc(NC(=N)c2ccccn2)cc(C)c1-c1ccc(-c2c(C)cc(NC(=N)c3ccccn3)cc2C)o1`, for which the ΔTm in the assay with Nucleic Acid [1] is 1.2; with Nucleic Acid [3] it was 5.7. Further, the MIC against Aspergillus fumigatus [2] and in the assay on Candida albicans [5] was 10 µg/mL (≈ 19.4 µM) throughout. The MFC with Candida albicans [7] and in the assay with Aspergillus fumigatus [4] was more than 100 µg/mL in each case.
Take `COc1cc(NC(=N)c2ccccn2)ccc1-c1ccc(-c2ccc(NC(=N)c3ccccn3)cc2OC)o1`: the MIC (in [6]; in the assay on Aspergillus fumigatus [2]; in the assay on Candida albicans [5]) was not above 1 µg/mL each time. Besides, the ΔTm in the assay with Nucleic Acid [1] was 7.8; with Nucleic Acid [3], 19. Besides, the MFC in the assay with Candida albicans [7] and in the assay on Aspergillus fumigatus [4] was not above 1 µg/mL throughout.
In the case of `CO[C@H]1/C=C/O[C@@]2(C)Oc3c(C)c(O)c4c(O)c(c(/C=N/N5CCN(C)CC5)c(O)c4c3C2=O)NC(=O)/C(C)=C\C=C\[C@H](C)[C@H](O)[C@@H](C)[C@@H](O)[C@@H](C)[C@H](OC(C)=O)[C@@H]1C` [RIFAMPIN], 0.062 µg/mL (≈ 0.0753 µM) was the least that counted as inhibitory in assay [6] (MIC).
As for `Cl.Cl.N=C(Nc1ccc(-c2ccc(-c3ccc(NC(=N)c4ccccc4)cc3)o2)cc1)c1ccccc1`, the MIC in assay [6] is 1.56 µg/mL; against Candida albicans [5] it was 25 µg/mL. In addition, the ΔTm in the assay on Nucleic Acid [1] was 15; in the assay on Nucleic Acid [3], 28.6. Besides, in the assay on Candida albicans [7], the MFC was 50 µg/mL.
`Cc1cc(NC(=N)c2ccc3ccccc3n2)ccc1-c1ccc(-c2ccc(NC(=N)c3ccc4ccccc4n3)cc2C)o1`: the ΔTm with Nucleic Acid [1] came out at 1.1; in the assay with Nucleic Acid [8] it was 7.5. For the same molecule, the MIC against Aspergillus fumigatus [2] and with Candida albicans [5] was 100 µg/mL (≈ 170 µM) in each case. In the assay with Candida albicans [7], this molecule came in with an MFC of 100 µg/mL (≈ 170 µM).
Turning to `Cc1cc(NC(=N)c2ccccc2)ccc1-c1ccc(-c2ccc(NC(=N)c3ccccc3)cc2C)o1`, the MIC was found to be 3.13 µg/mL (≈ 6.46 µM) in assay [6] and 3.12 µg/mL (≈ 6.44 µM) against Candida albicans [5]. Further, the ΔTm with Nucleic Acid [1] amounted to 7.8; in the assay on Nucleic Acid [3] it was 24.9. Moreover, the MFC in the assay with Candida albicans [7] is 6.25 µg/mL (≈ 12.9 µM).
For the molecule `N=C(N)c1ccc(-c2ccc(-c3ccc(C(=N)N)cc3)o2)cc1` [FURAMIDINE], the ΔTm is 11.7 with Nucleic Acid [1] and 25 in the assay on Nucleic Acid [3]. In addition, in the assay on Candida albicans [7], the MFC came to 25 µg/mL (≈ 82.1 µM). This molecule had an MIC with Candida albicans [5] of 6.25 µg/mL (≈ 20.5 µM).
In the case of `Cl.Cl.N=C(N)Nc1ccc(-c2ccc(-c3ccc(NC(=N)N)cc3C(F)(F)F)o2)c(C(F)(F)F)c1`, the MIC in assay [6] came to 8 µg/mL; with Aspergillus fumigatus [2], 100 µg/mL; against Candida albicans [5], 10 µg/mL. Besides, the values for the ΔTm in the assay with Nucleic Acid [1] and in the assay with Nucleic Acid [3] were 0 and 5.9, respectively. Further, the MFC with Candida albicans [7] stood at 10 µg/mL; in the assay on Aspergillus fumigatus [4], 100 µg/mL.
Turning to `Cl.Cl.N=C(N)Nc1ccc(-c2ccc(-c3ccc(NC(=N)N)cc3)o2)cc1`, the MIC amounted to 3.13 µg/mL in assay [6], 12.5 µg/mL against Candida albicans [5] and 100 µg/mL against Aspergillus fumigatus [9]. The ΔTm was 10.8 with Nucleic Acid [1] and 21.6 with Nucleic Acid [3]. In addition, the MFC is 25 µg/mL in the assay on Candida albicans [7] and more than 100 µg/mL against Aspergillus fumigatus [4].
Turning to `N=C(Nc1ccc(-c2ccc(-c3ccc(NC(=N)C4CCCCC4)cc3)o2)cc1)C1CCCCC1`, the MIC in [6] is not above 6.25 µg/mL; in the assay on Aspergillus fumigatus [2], 100 µg/mL (≈ 213 µM); in the assay with Candida albicans [5], more than 100 µg/mL. Further, the ΔTm with Nucleic Acid [1] stood at 12.8; with Nucleic Acid [3] it was 26.7. The MFC in the assay on Aspergillus fumigatus [4] is more than 100 µg/mL.
On to `COc1cc(NC(=N)N)ccc1-c1ccc(-c2ccc(NC(=N)N)cc2OC)o1.Cl.Cl`, for which the MIC in [6] turned out to be 16 µg/mL; against Aspergillus fumigatus [2], 100 µg/mL; in the assay on Candida albicans [5], 10 µg/mL. In addition, the values for the ΔTm in the assay on Nucleic Acid [1] and in the assay on Nucleic Acid [3] were 2.8 and 15.2, respectively. Besides, the MFC with Candida albicans [7] and against Aspergillus fumigatus [4] was 100 µg/mL in each case.
